Measured values taken from ChEMBL document CHEMBL4033670, “Synthesis, characterization, molecular docking and in vitro antimalarial properties of new carboxamides bearing sulphonamide” (Eur J Med Chem, 2017).

What was measured:
Format in all cases: functional
[1] = Antioxidant activity assessed as DPPH radical scavenging activity after 20 mins under dark condition by UV-Visible spectrophotometric analysis
In short: (§1)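 Test compounds were made up in ethanol at 1.0, 2.0, 3.0, 4.0 and 5.0 mg/mL (solution concentrations before mixing). 1 mL of each was shaken with 4 mL of 0.1 mM ethanolic DPPH and kept in the dark at room temperature for 20 min. The decrease in A517 was read against an ethanol baseline. A DPPH blank had no compound. Scavenging % = [(Ac − As)/Ac] × 100.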

[2] = Antioxidant activity assessed as inhibition of DPPH radical generation at 2 mg/ml after 20 mins under dark condition by UV-Visible spectrophotometric analysis relative to control; in short: as §1
[3] = Antioxidant activity assessed as inhibition of DPPH radical generation at 5 mg/ml after 20 mins under dark condition by UV-Visible spectrophotometric analysis relative to control; in short: as §1
[4] = Antioxidant activity assessed as inhibition of DPPH radical generation at 1 mg/ml after 20 mins under dark condition by UV-Visible spectrophotometric analysis relative to control; in short: as §1
[5] = Antioxidant activity assessed as inhibition of DPPH radical generation at 4 mg/ml after 20 mins under dark condition by UV-Visible spectrophotometric analysis relative to control; in short: as §1
[6] = Antioxidant activity assessed as inhibition of DPPH radical generation at 3 mg/ml after 20 mins under dark condition by UV-Visible spectrophotometric analysis relative to control; in short: as §1
[7] = system: Plasmodium falciparum; test: Antimalarial activity against ring stage chloroquine-resistant Plasmodium falciparum W2 preincubated for 48 hrs measured after 48 hrs in presence of 10% human serum by YOYO-1 dye-based FACS analysis
In short: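 Sorbitol-synchronized ring-stage W2 parasites at 0.1% parasitemia grown 48 h in RPMI-1640 + 10% human serum under 3% O2/6% CO2/91% N2 with inhibitors (from 1000× DMSO stocks), no media change. Fixed 48 h in 1% formaldehyde/PBS pH 7.4 at room temperature. Stained with 1 nM YOYO-1 in 0.1% Triton X-100/PBS. Parasitemia read by flow cytometry.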

[8] = Antioxidant activity assessed as inhibition of DPPH radical generation at 0.02 mg/ml after 20 mins under dark condition by UV-Visible spectrophotometric analysis relative to control
[9] = Antioxidant activity assessed as inhibition of DPPH radical generation at 0.05 mg/ml after 20 mins under dark condition by UV-Visible spectrophotometric analysis relative to control
[10] = Antioxidant activity assessed as inhibition of DPPH radical generation at 0.04 mg/ml after 20 mins under dark condition by UV-Visible spectrophotometric analysis relative to control
[11] = Antioxidant activity assessed as inhibition of DPPH radical generation at 0.03 mg/ml after 20 mins under dark condition by UV-Visible spectrophotometric analysis relative to control
[12] = Antioxidant activity assessed as inhibition of DPPH radical generation at 0.01 mg/ml after 20 mins under dark condition by UV-Visible spectrophotometric analysis relative to control

CC(=O)c1ccc(NC(=O)C(Cc2ccccc2)N(C(=O)c2ccccc2)S(=O)(=O)c2ccc(C)cc2)cc1 (stereo unspecified)
IC50 [1]: 7.6 mM
inhibition [2]: 32.7%
inhibition [3]: 53.6%
inhibition [4]: 25.4%
inhibition [5]: 48.5%
inhibition [6]: 39.6%
MIC99 [7]: 0.78 µM

CC(=O)c1ccc(NC(=O)C(C(C)C)N(C(=O)c2ccccc2)S(=O)(=O)c2ccccc2)cc1 (stereo unspecified)
IC50 [1]: 13 mM
inhibition [2]: 41.3%
inhibition [3]: 54.2%
inhibition [4]: 32.1%
inhibition [5]: 52.2%
inhibition [6]: 47.5%
MIC99 [7]: 1.7 µM

CCC(C)C(C(=O)Nc1ccc(C(C)=O)cc1)N(C(=O)c1ccccc1)S(=O)(=O)c1ccc([N+](=O)[O-])cc1 (stereo unspecified)
IC50 [1]: 50 mM
inhibition [2]: 31.7%
inhibition [3]: 53.2%
inhibition [4]: 28.6%
inhibition [5]: 48.4%
inhibition [6]: 42.1%
MIC99 [7]: 0.2 µM

CC(=O)c1ccc(NC(=O)C2CCCN2S(=O)(=O)c2ccccc2)cc1 (stereo unspecified)
IC50 [1]: 69 mM
inhibition [2]: 25.8%
inhibition [3]: 35.7%
inhibition [4]: 22.8%
inhibition [5]: 33.4%
inhibition [6]: 29.1%
MIC99 [7]: 0.11 µM

CC(=O)c1ccc(NC(=O)C(Cc2ccccc2)N(C(=O)c2ccccc2)S(=O)(=O)c2ccc([N+](=O)[O-])cc2)cc1 (stereo unspecified)
IC50 [1]: 39 mM
inhibition [2]: 26.8%
inhibition [3]: 49.2%
inhibition [4]: 19.3%
inhibition [5]: 40%
inhibition [6]: 34.5%
MIC99 [7]: 0.08 µM

CC(=O)c1ccc(NC(=O)C(Cc2c[nH]c3ccccc23)N(C(=O)c2ccccc2)S(=O)(=O)c2ccc([N+](=O)[O-])cc2)cc1 (stereo unspecified)
IC50 [1]: 0.73 mM
inhibition [2]: 22.9%
inhibition [3]: 24.3%
inhibition [4]: 22.1%
inhibition [5]: 24%
inhibition [6]: 23.5%

CC(=O)c1ccc(NC(=O)CN(C(=O)c2ccccc2)S(=O)(=O)c2ccc([N+](=O)[O-])cc2)cc1
IC50 [1]: 58 mM
inhibition [2]: 20.6%
inhibition [3]: 20.7%
inhibition [4]: 20.6%
inhibition [5]: 20.7%
inhibition [6]: 20.6%
MIC99 [7]: 0.18 µM

CC(=O)c1ccc(NC(=O)C(CC(C)C)N(C(=O)c2ccccc2)S(=O)(=O)c2ccc(C)cc2)cc1 (stereo unspecified)
IC50 [1]: 11 mM
inhibition [2]: 58.1%
inhibition [3]: 71.3%
inhibition [4]: 54%
inhibition [5]: 67.2%
inhibition [6]: 63.1%
MIC99 [7]: 0.17 µM

CC(=O)c1ccc(NC(=O)C(C(C)C)N(C(=O)c2ccccc2)S(=O)(=O)c2ccc(C)cc2)cc1 (stereo unspecified)
IC50 [1]: 12 mM
inhibition [2]: 22.7%
inhibition [3]: 42.7%
inhibition [4]: 15.6%
inhibition [5]: 36.6%
inhibition [6]: 29.7%
MIC99 [7]: 2.82 µM

CCC(C)C(C(=O)Nc1ccc(C(C)=O)cc1)N(C(=O)c1ccccc1)S(=O)(=O)c1ccc(C)cc1 (stereo unspecified)
IC50 [1]: 10 mM
inhibition [2]: 25.7%
inhibition [3]: 47.3%
inhibition [4]: 18.6%
inhibition [5]: 41%
inhibition [6]: 33.4%
MIC99 [7]: 5.11 µM

CC(=O)c1ccc(NC(=O)C(Cc2ccccc2)N(C(=O)c2ccccc2)S(=O)(=O)c2ccccc2)cc1 (stereo unspecified)
IC50 [1]: 11 mM
inhibition [2]: 4.37%
inhibition [3]: 11%
inhibition [4]: 2.18%
inhibition [5]: 9.28%
inhibition [6]: 7.21%
MIC99 [7]: 0.9 µM

CCC(C)C(C(=O)Nc1ccc(C(C)=O)cc1)N(C(=O)c1ccccc1)S(=O)(=O)c1ccccc1 (stereo unspecified)
IC50 [1]: 8.6 mM
inhibition [2]: 11.3%
inhibition [3]: 16.8%
inhibition [4]: 9.71%
inhibition [5]: 15.5%
inhibition [6]: 14.2%
MIC99 [7]: 1.25 µM

CC(=O)c1ccc(NC(=O)C2CC(O)CN2S(=O)(=O)c2ccc(C)cc2)cc1 (stereo unspecified)
IC50 [1]: 25 mM
inhibition [2]: 12.5%
inhibition [3]: 13%
inhibition [4]: 12.4%
inhibition [5]: 12.9%
inhibition [6]: 12.7%
MIC99 [7]: 2.27 µM

CC(=O)c1ccc(NC(=O)C(Cc2c[nH]c3ccccc23)N(C(=O)c2ccccc2)S(=O)(=O)c2ccc(C)cc2)cc1 (stereo unspecified)
IC50 [1]: 0.045 mM
inhibition [2]: 58%
inhibition [3]: 39.5%
inhibition [4]: 39.5%
inhibition [5]: 39.5%
inhibition [6]: 39.5%

CC(=O)c1ccc(NC(=O)C2CCCN2S(=O)(=O)c2ccc(C)cc2)cc1 (stereo unspecified)
IC50 [1]: 36 mM
inhibition [2]: 20.7%
inhibition [3]: 20.7%
inhibition [4]: 20.6%
inhibition [5]: 20.7%
inhibition [6]: 20.7%
MIC99 [7]: 1.45 µM

CCN(CC)CCCC(C)Nc1ccnc2cc(Cl)ccc12 (stereo unspecified) [CHLOROQUINE]
MIC99 [7]: 0.06 µM

CC(=O)c1ccc(NC(=O)C(CC(C)C)N(C(=O)c2ccccc2)S(=O)(=O)c2ccc([N+](=O)[O-])cc2)cc1 (stereo unspecified)
IC50 [1]: 8.4 mM
inhibition [3]: 81.3%
inhibition [4]: 45%
inhibition [5]: 71%
inhibition [6]: 62.3%
MIC99 [7]: 0.06 µM

CC(=O)c1ccc(NC(=O)CN(C(=O)c2ccccc2)S(=O)(=O)c2ccccc2)cc1
IC50 [1]: 32 mM
inhibition [2]: 40.5%
inhibition [3]: 45.4%
inhibition [4]: 40.5%
inhibition [5]: 40.9%
inhibition [6]: 40.7%
MIC99 [7]: 0.97 µM

C=C[C@H]1CN2CC[C@H]1C[C@H]2[C@H](O)c1ccnc2ccc(OC)cc12 [QUININE]
MIC99 [7]: 0.83 µM

CC(=O)c1ccc(NC(=O)C2CC(O)CN2S(=O)(=O)c2ccc([N+](=O)[O-])cc2)cc1 (stereo unspecified)
IC50 [1]: 7.1 mM
inhibition [3]: 70.7%
inhibition [4]: 43.2%
inhibition [5]: 60.1%
inhibition [6]: 58.7%
MIC99 [7]: 0.32 µM

CC(=O)c1ccc(NC(=O)C(C(C)C)N(C(=O)c2ccccc2)S(=O)(=O)c2ccc([N+](=O)[O-])cc2)cc1 (stereo unspecified)
IC50 [1]: 6.8 mM
inhibition [2]: 29.8%
inhibition [3]: 27.4%
inhibition [4]: 29.8%
inhibition [5]: 27.2%
inhibition [6]: 29.8%
MIC99 [7]: 1.57 µM

CC(=O)c1ccc(NC(=O)C2CCCN2S(=O)(=O)c2ccc([N+](=O)[O-])cc2)cc1 (stereo unspecified)
IC50 [1]: 19 mM
inhibition [2]: 23.5%
inhibition [3]: 25.6%
inhibition [4]: 22.7%
inhibition [5]: 25.3%
inhibition [6]: 24.3%
MIC99 [7]: 6.74 µM

CC(=O)c1ccc(NC(=O)CN(C(=O)c2ccccc2)S(=O)(=O)c2ccc(C)cc2)cc1
IC50 [1]: 102 mM
inhibition [2]: 18.1%
inhibition [3]: 18.7%
inhibition [4]: 17.9%
inhibition [5]: 18.4%
inhibition [6]: 18.2%
MIC99 [7]: 0.72 µM

CC(=O)c1ccc(NC(=O)C(CC(C)C)N(C(=O)c2ccccc2)S(=O)(=O)c2ccccc2)cc1 (stereo unspecified)
IC50 [1]: 3.2 mM
inhibition [2]: 54.2%
inhibition [3]: 52.2%
inhibition [4]: 27.7%
inhibition [5]: 46.9%
inhibition [6]: 40.7%
MIC99 [7]: 0.26 µM

CC(=O)c1ccc(NC(=O)C2CC(O)CN2S(=O)(=O)c2ccccc2)cc1 (stereo unspecified)
IC50 [1]: 3.8 mM
inhibition [2]: 57%
inhibition [3]: 58.7%
inhibition [4]: 40.2%
inhibition [5]: 54.5%
inhibition [6]: 49.8%
MIC99 [7]: 0.16 µM

CC(=O)c1ccc(NC(=O)C(Cc2c[nH]c3ccccc23)N(C(=O)c2ccccc2)S(=O)(=O)c2ccccc2)cc1 (stereo unspecified)
IC50 [1]: 51 mM
inhibition [2]: 39.4%
inhibition [3]: 61.2%
inhibition [4]: 31.7%
inhibition [5]: 54.1%
inhibition [6]: 47%

O=C1O[C@H]([C@@H](O)CO)C(O)=C1O [ASCORBIC ACID]
IC50 [1]: 0.34 mM
inhibition [8]: 20%
inhibition [9]: 40%
inhibition [10]: 30%
inhibition [11]: 25%
inhibition [12]: 15%
